Experimental data from ChEMBL document CHEMBL1157746, “Function-oriented synthesis of simplified caprazamycins: discovery of oxazolidine-containing uridine derivatives as antibacterial agents against drug-resistant bacteria” (J Med Chem, 2010).
pIC50: −log10 of the molar value. Converted amounts (≈) assume the structure as drawn.

Experiments:
Enterococcus faecium [1] = test: Antibacterial activity against vancomycin-resistant Enterococcus faecium SR-7917 clinical isolate after 20 hrs by two fold microdilution broth method; type: functional; conditions: SR7917, 20 h
How it was run: (§1)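 NCCLS broth microdilution in cation-adjusted Mueller-Hinton broth. Serial 2-fold compound dilutions, inoculum 5×10⁴ CFU per well in 0.1 mL. Plates incubated at 35 °C for 20 h, then MIC (μg/mL) scored. Strains are clinical isolates from Japanese hospitals: MRSA SR3637, VanA E. faecalis SR7914, VanA E. faecium SR7917.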

Enterococcus faecalis [2] = test: Antibacterial activity against Enterococcus faecalis ATCC 29212 after 20 hrs by two fold microdilution broth method; type: functional; conditions: ATCC 29212, 20 h
How it was run: (§2)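 NCCLS-recommended broth microdilution in cation-adjusted Mueller-Hinton broth; serial 2-fold compound dilutions; each well inoculated with 5×10⁴ CFU in 0.1 mL; incubated 35 °C for 20 h, then MIC (μg/mL) scored.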

[3] = biological target: T1, Phospho-N-acetylmuramoyl-pentapeptide-transferase (Bacillus subtilis (strain 168), UniProt Q03521); test: Inhibition of Bacillus subtilis MraY after 30 mins using UDP-MurNAc-pentapeptide as substrate
T1 sequence (Q03521 whole entry): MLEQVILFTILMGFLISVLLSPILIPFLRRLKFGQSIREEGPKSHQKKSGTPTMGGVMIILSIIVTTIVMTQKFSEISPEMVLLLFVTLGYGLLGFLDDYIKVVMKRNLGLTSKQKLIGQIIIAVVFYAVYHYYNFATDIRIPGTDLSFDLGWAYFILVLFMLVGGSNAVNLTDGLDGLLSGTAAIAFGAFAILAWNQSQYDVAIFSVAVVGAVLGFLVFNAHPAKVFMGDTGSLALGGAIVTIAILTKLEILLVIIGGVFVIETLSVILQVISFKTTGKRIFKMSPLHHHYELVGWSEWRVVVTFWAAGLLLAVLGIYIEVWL

Enterococcus faecalis [4] = test: Antibacterial activity against vancomycin-resistant Enterococcus faecalis SR-7914 clinical isolate after 20 hrs by two fold microdilution broth method; type: functional; conditions: SR7914, 20 h; how it was run: as §1
Enterococcus faecium [5] = test: Antibacterial activity against Enterococcus faecium ATCC 19434 after 20 hrs by two fold microdilution broth method; type: functional; conditions: ATCC 19434, 20 h; how it was run: as §2
Staphylococcus aureus [6] = test: Antibacterial activity against methicillin-resistant Staphylococcus aureus SR-3637 clinical isolate after 20 hrs by two fold microdilution broth method; type: functional; conditions: SR3637, 20 h; how it was run: as §1
Staphylococcus aureus [7] = test: Antibacterial activity against methicillin-sensitive Staphylococcus aureus ATCC 29213 after 20 hrs by two fold microdilution broth method; type: functional; conditions: ATCC 29213, 20 h; how it was run: as §2

| SMILES | MIC (Enterococcus faecium [1]) [µg/mL] | MIC (Enterococcus faecalis [2]) [µg/mL] | pIC50 [3] | MIC (Enterococcus faecalis [4]) [µg/mL] | MIC (Enterococcus faecium [5]) [µg/mL] | MIC (Staphylococcus aureus [6]) [µg/mL] | MIC (Staphylococcus aureus [7]) [µg/mL] |
| --- | --- | --- | --- | --- | --- | --- | --- |
| CCCCCCCCc1ccc(NC(=O)[C@@H](N)[C@H](O[C@@H]2O[C@H](CN)[C@@H](O)[C@H]2O)[C@H]2O[C@@H](n3ccc(=O)[nH]c3=O)[C@H](O)[C@@H]2O)cc1.O=C(O)C(F)(F)F | 32 | 16 | 4.34 | 64 | 32 | 64 | 64 |
| CCCCCCCCCCCCNC(=O)[C@@H](N)[C@H](O[C@@H]1O[C@H](CN)[C@@H](O)[C@H]1O)[C@H]1O[C@@H](n2ccc(=O)[nH]c2=O)[C@H](O)[C@@H]1O.O=C(O)C(F)(F)F | 16 | 16 | 4.74 | 32 | 16 | 64 | 64 |
| CCCCCCCCCCCC(=O)N[C@H](C(=O)O)[C@H](O[C@@H]1O[C@H](CN)[C@@H](O)[C@H]1O)[C@H]1O[C@@H](n2ccc(=O)[nH]c2=O)[C@H](O)[C@@H]1O.O=C(O)C(F)(F)F | > 64 | > 64 | 4.20 | > 64 | > 64 | > 64 | > 64 |
| CCCCCCCCc1ccc(C(=O)N[C@H](C(=O)O)[C@H](O[C@@H]2O[C@H](CN)[C@@H](O)[C@H]2O)[C@H]2O[C@@H](n3ccc(=O)[nH]c3=O)[C@H](O)[C@@H]2O)cc1.O=C(O)C(F)(F)F | > 64 | 64 | 3.59 | > 64 | > 64 | > 64 | > 64 |
| CCCCCCCCCCCCNC(=O)N[C@H](C(=O)O)[C@H](O[C@@H]1O[C@H](CN)[C@@H](O)[C@H]1O)[C@H]1O[C@@H](n2ccc(=O)[nH]c2=O)[C@H](O)[C@@H]1O.O=C(O)C(F)(F)F | > 64 | 64 | 4.44 | 64 | > 64 | > 64 | > 64 |
| CCCCCCCCc1ccc(NC(=O)N[C@H](C(=O)O)[C@H](O[C@@H]2O[C@H](CN)[C@@H](O)[C@H]2O)[C@@H]2O[C@@H](n3ccc(=O)[nH]c3=O)[C@H](O)[C@@H]2O)cc1.O=C(O)C(F)(F)F | > 64 | 64 | 4.12 | 64 | > 64 | > 64 | > 64 |
| CCCCCCCCCCCCCCCC(=O)N1[C@H](C(=O)O)[C@@H]([C@H]2O[C@@H](n3ccc(=O)[nH]c3=O)[C@H](O)[C@@H]2O)O[C@@H]1CN | > 64 | > 64 | 3.13 | > 64 | > 64 | > 64 | > 64 |
| CCCCCCCCCCCCCCCC(=O)N1[C@H](C(=O)O)[C@@H]([C@H]2O[C@@H](n3ccc(=O)[nH]c3=O)[C@H](O)[C@@H]2O)O[C@@H]1CCN | > 64 | > 64 | 3.35 | > 64 | > 64 | > 64 | > 64 |
| CCCCCCCCCCCCCCCC(=O)N1[C@H](C(=O)O)[C@@H]([C@H]2O[C@@H](n3ccc(=O)[nH]c3=O)[C@H](O)[C@@H]2O)O[C@@H]1CCCN | > 64 | > 64 | 3.44 | > 64 | > 64 | > 64 | > 64 |
| CCCCCCCCCCCCCCCC(=O)N1[C@H](C(=O)OC)[C@@H]([C@H]2O[C@@H](n3ccc(=O)[nH]c3=O)[C@H](O)[C@@H]2O)O[C@@H]1CN.Cl | 16 | 32 | 3.01 | 64 | 32 | 13 | > 64 |
| CCCCCCCCCCCCCCCC(=O)N1[C@H](C(=O)OC)[C@@H]([C@H]2O[C@@H](n3ccc(=O)[nH]c3=O)[C@H](O)[C@@H]2O)O[C@@H]1CCN.Cl | 8 | 8 | 3.04 | 16 | 4 | 8 | 8 |
| CCCCCCCCCCCCCCCC(=O)N1[C@H](C(=O)OC)[C@@H]([C@H]2O[C@@H](n3ccc(=O)[nH]c3=O)[C@H](O)[C@@H]2O)O[C@@H]1CCCN.Cl | 4 | 8 | 2.92 | 16 | 8 | 8 | 8 |
| CCCCCCCCCCCCCCCC(=O)N1[C@H](C(=O)OC(C)(C)C)[C@@H]([C@H]2O[C@@H](n3ccc(=O)[nH]c3=O)[C@H](O)[C@@H]2O)O[C@@H]1CN | 4 (≈ 6.13 µM) | 4 (≈ 6.13 µM) |  | 2 (≈ 3.06 µM) | 4 (≈ 6.13 µM) | 16 (≈ 24.5 µM) | 8 (≈ 12.3 µM) |
| CCCCCCCCCCCCCCCC(=O)N1[C@H](C(=O)OC(C)(C)C)[C@@H]([C@H]2O[C@@H](n3ccc(=O)[nH]c3=O)[C@H](O)[C@@H]2O)O[C@@H]1CCN | 8 (≈ 12 µM) | 2 (≈ 3 µM) |  | 2 (≈ 3 µM) | 2 (≈ 3 µM) | 16 (≈ 24 µM) | 8 (≈ 12 µM) |
| CCCCCCCCCCCCCCCCNC(=O)[C@@H]1[C@@H]([C@H]2O[C@@H](n3ccc(=O)[nH]c3=O)[C@H](O)[C@@H]2O)O[C@H](CN)N1C(C)=O.Cl | 16 | 32 |  | 16 | 16 | 32 | 16 |
| CCCCCCCCCCCCCCCCNC(=O)[C@@H]1[C@@H]([C@H]2O[C@@H](n3ccc(=O)[nH]c3=O)[C@H](O)[C@@H]2O)O[C@H](CCN)N1C(C)=O.Cl | 16 | 16 |  | 16 | 16 | 16 | 16 |
| CCCCCCCCCCCCCCCCNC(=O)[C@@H]1[C@@H]([C@H]2O[C@@H](n3ccc(=O)[nH]c3=O)[C@H](O)[C@@H]2O)O[C@H](CCCN)N1C(C)=O.Cl | 16 | 16 |  | 16 | 16 | 32 | 16 |
| CCCCCCCCCCCCCCCC(=O)N1[C@H](C(=O)OC)[C@@H]([C@H]2O[C@@H](n3ccc(=O)[nH]c3=O)[C@H](O)[C@@H]2O)O[C@@H]1CCN=[N+]=[N-] | 64 (≈ 98.3 µM) | 16 (≈ 24.6 µM) |  | > 64 | 64 (≈ 98.3 µM) | > 64 | > 64 |
| CCCCCCCCCCCCCCCC(=O)N1[C@H](C(=O)OC)[C@@H]([C@H]2O[C@@H](n3ccc(=O)[nH]c3=O)[C@H](O)[C@@H]2O)O[C@@H]1CCCN=[N+]=[N-] | 64 (≈ 96.3 µM) | 32 (≈ 48.1 µM) |  | > 64 | > 64 | > 64 | > 64 |
| CCCCCCCCCCCCCCCC(=O)O[C@H]1CN[C@@H]([C@H](O[C@@H]2O[C@H](CN)[C@@H](O)[C@H]2O)[C@H]2O[C@@H](n3ccc(=O)[nH]c3=O)[C@H](O)[C@@H]2O)C(=O)N(C)[C@@H]1C(=O)O [DESMETHYLPALMITOYLCAPRAZOL] | 1 (≈ 1.25 µM) | 0.5 (≈ 0.625 µM) |  | 2 (≈ 2.5 µM) | 1 (≈ 1.25 µM) | 0.5 (≈ 0.625 µM) | 0.5 (≈ 0.625 µM) |
| CN[C@H](CC(C)C)C(=O)N[C@H]1C(=O)N[C@@H](CC(N)=O)C(=O)N[C@H]2C(=O)N[C@H]3C(=O)N[C@H](C(=O)N[C@H](C(=O)O)c4cc(O)cc(O)c4-c4cc3ccc4O)[C@H](O)c3ccc(c(Cl)c3)Oc3cc2cc(c3O[C@@H]2O[C@H](CO)[C@@H](O)[C@H](O)[C@H]2O[C@H]2C[C@](C)(N)[C@H](O)[C@H](C)O2)Oc2ccc(cc2Cl)[C@H]1O [VANCOMYCIN] | > 64 | 1 (≈ 0.69 µM) |  | > 64 | > 64 |  |  |
